14 compounds from PubChem BioAssay can be followed below.

The nature of assay [1]: Her2 expression decrease, cell viability multiplex – SKBR3 breast tumor cells, AlphaScreen, ATP viability, primary screen (AID 461;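 active = Her2 level under about 52% in both replicate screens, with viability over 70% of control, limit read from the data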;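 for Her2 level: lower value means less Her2 protein in the cells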;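 for viability: percent of carrier control wells set as 100% viability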). Particulars: SKBR3 Her2 protein level, 18-24 h, measured here: SKBR3 viability, ATP luminescence, at 10 µM.
Assay [2] concerns the target Receptor tyrosine-protein kinase erbB-2 (Homo sapiens) (UniProt P04626). The assay is described as above. Particulars: 18-24 h, at 10 µM, stronger effect = lower value.
Assay [3] is described as follows: reduced viability of SK-BR-3 breast cancer cells – cell-based, 24 h, human, pilot screen (AID 572;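 active = viability at or below 10% of carrier control in both of two separate runs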;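 note: compound exposure lasted between 18 and 24 h rather than exactly 24 h; 100% = carrier-treated control wells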). Particulars: SK-BR-3 viability, CellTiter-Glo luminescence, at 10 µM, stronger effect = lower value.
A short description of assay [4]: HUVEC growth inhibition – cell-based, human, primary screen (AID 575;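 active = viability at or below 30% in both replicate assays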;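 note: 100% = median of untreated cell wells with 0.1% DMSO on each plate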). Conditions: HUVEC proliferation, CellTiter-Glo luminescence, 72 h; at 10 µM; stronger effect = lower value. In a few lines:
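Test system – primary HUVEC, no more than 12 passages · Dosing – one dose, 10 µM final, 0.1% DMSO · Times – 72 h treatment at 37 °C · Measured by – ATP-based CellTiter-Glo luminescent read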

Assay [5] can be described thus: H69AR cell proliferation blockers – human, duplicate replicates, primary screen (AID 580).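 Note: 100% = mean luminescence of untreated wells and 0% = no signal.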 Particulars: H69AR lung tumor cells viability, ATP luminescence, 72 h; at 10 µM; stronger effect = lower value.
Assay [6] in a line: MRP1 drug-resistance reversers in H69AR cells – cell-based, doxorubicin co-treatment, pilot screen (AID 601;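 active = viability loss from added drug above about 55%, and viability with drug at most 40%, in both replicates, limit read from the data, passing the limit was not always enough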). Particulars: CellTiter-Glo, 72 h, at 10 µM; for differential viability (reversal): stronger effect = higher value.
Assay [7] in a line: yeast transport mutant growth inhibition pilot in 384-well plates, post-Golgi transport modulator project (AID 636; in the data active = inhibition above about 31%). Conditions: absorbance 615 nm, about 18 h, stronger effect = higher value.
The nature of assay [8]: growth suppression of yeast trafficking mutant, preliminary HTS, modulators of trafficking downstream of Golgi apparatus project, 1536-format plate, OD 615 nm (AID 637; in the data active = inhibition above about 30%). Particulars: yeast transport mutant growth, absorbance 615 nm, 18 h; stronger effect = higher value.
[9] abbreviates: H69AR cells + 2 uM doxorubicin, measured here: viability with 2 uM doxorubicin, stronger effect = lower value.
The mark [10] stands for this setting: H69AR cells, compound alone cytotoxicity.

The source made the active and inactive calls.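 Rule for the calls, unless noted: active = viability at or under a set limit in both replicates, limit being median viability minus 3 SD (cut at about 48% in these data, passing the limit was not always enough); inconclusive = at or under the limit in just one replicate; inactive = at or above the limit in both replicates.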

Sequence of Receptor tyrosine-protein kinase erbB-2 (Homo sapiens) (P04626 whole entry, looked up): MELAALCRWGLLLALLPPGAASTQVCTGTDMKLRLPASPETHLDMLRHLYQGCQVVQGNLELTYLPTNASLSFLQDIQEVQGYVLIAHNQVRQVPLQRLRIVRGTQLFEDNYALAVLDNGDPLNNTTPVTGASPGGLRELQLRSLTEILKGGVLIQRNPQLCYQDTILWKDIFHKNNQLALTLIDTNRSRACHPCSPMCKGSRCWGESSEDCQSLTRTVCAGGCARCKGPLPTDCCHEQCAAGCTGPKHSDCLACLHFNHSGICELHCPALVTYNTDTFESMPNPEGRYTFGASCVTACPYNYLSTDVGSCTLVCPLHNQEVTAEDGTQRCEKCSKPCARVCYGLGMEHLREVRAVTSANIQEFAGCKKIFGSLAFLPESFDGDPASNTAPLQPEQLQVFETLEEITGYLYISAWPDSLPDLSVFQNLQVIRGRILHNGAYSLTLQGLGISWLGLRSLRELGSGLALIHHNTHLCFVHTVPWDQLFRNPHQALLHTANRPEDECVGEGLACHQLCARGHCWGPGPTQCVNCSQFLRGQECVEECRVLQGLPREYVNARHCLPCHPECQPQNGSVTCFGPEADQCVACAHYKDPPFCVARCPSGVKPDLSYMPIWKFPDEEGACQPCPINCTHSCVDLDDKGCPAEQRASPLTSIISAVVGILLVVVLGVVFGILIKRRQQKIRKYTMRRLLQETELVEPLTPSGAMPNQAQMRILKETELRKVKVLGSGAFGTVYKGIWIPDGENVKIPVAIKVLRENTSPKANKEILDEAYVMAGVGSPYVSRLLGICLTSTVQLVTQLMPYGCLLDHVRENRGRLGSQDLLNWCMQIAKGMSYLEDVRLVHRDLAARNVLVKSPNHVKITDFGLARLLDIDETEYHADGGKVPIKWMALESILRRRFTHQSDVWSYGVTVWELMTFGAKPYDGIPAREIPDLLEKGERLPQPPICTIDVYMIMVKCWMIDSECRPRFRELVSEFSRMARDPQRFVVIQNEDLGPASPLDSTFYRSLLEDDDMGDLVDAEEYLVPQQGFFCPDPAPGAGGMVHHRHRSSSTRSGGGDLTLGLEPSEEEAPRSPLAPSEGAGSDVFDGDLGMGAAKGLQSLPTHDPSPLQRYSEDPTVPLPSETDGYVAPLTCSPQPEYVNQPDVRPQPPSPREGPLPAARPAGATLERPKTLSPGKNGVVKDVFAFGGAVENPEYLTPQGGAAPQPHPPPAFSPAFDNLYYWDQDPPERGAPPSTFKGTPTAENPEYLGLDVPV

Turning to `Cc1ccc(Cn2nnc3c(=O)n(CC(=O)NCC4CCCO4)cnc32)cc1` (stereo not given), the viability was 97% in assay [1]; 97% (inactive) in assay [3]; 105% (inactive) in assay [4]; 104% (inactive) in assay [5]; 90.4% in assay [6] (setting [9]); 104% in assay [6] (setting [10]). Also, the Her2 level in assay [2] was 88.5% (inactive). The differential viability (reversal) in assay [6] (H69AR cells + 2 uM doxorubicin) was 13.4% (inactive). The inhibition in assay [7] was -6.05% (inactive); in assay [8], -0.79% (inactive).

As to `Cc1ccc(NC(=O)CSc2nnc(CNC(=O)c3c(F)cccc3Cl)o2)cc1`, the viability in assay [1] is 80%; in assay [3], 80% (inactive); in assay [4], 98% (inactive); in assay [5], 95.7% (inactive); in assay [6] (setting [9]), 96.5%; in assay [6] (setting [10]), 95.7%. For the same compound, in assay [2], the Her2 level is 98% (inactive). For the same compound, the differential viability (reversal) in assay [6] (H69AR cells + 2 uM doxorubicin) was -0.775% (inactive). The inhibition in assay [7] is -0.51% (inactive); in assay [8], -6.83% (inactive).

Take `Cc1ccc(/C=c2\sc3nc(-c4ccccc4Br)nn3c2=O)o1`: the viability in assay [1] is 89%; in assay [3], 89% (inactive); in assay [4], 110% (inactive); in assay [5] it was 95.5% (inactive); in assay [6] (setting [9]), 89%; in assay [6] (setting [10]), 95.5%. Also, the Her2 level in assay [2] is 85% (inactive). The differential viability (reversal) in assay [6] (H69AR cells + 2 uM doxorubicin) is 6.48% (inactive). Besides, the inhibition is -7.47% (inactive) in assay [7] and 10.7% (inactive) in assay [8].

As to `COc1ccc(NC2c3ncccc3C(=O)N2Cc2ccccc2)c(OC)c1` (stereo not given), the viability was 101% in assay [1]; 101% (inactive) in assay [3]; 93.8% (inactive) in assay [4]; 95.8% (inactive) in assay [5]; 91.5% in assay [6] (setting [9]); 95.8% in assay [6] (setting [10]). For the same compound, in assay [2], the Her2 level is 85.5% (inactive). Besides, the differential viability (reversal) in assay [6] (H69AR cells + 2 uM doxorubicin) is 4.3% (inactive). The values for the inhibition in assay [7] and in assay [8] were -1.56% (inactive) and 1.75% (inactive), respectively.

In the case of `CCOCCCNc1ncnc2c1[nH]c1ccccc12`, the viability was 99% in assay [1]; 99% (inactive) in assay [3]; 89.5% (inactive) in assay [4]; 90.3% (inactive) in assay [5]; 104% in assay [6] (setting [9]); 90.3% in assay [6] (setting [10]). Also, in assay [2], the Her2 level is 96.5% (inactive). Moreover, the differential viability (reversal) in assay [6] (H69AR cells + 2 uM doxorubicin) was -13.3% (inactive). Also, the inhibition in assay [7] is -2.63% (inactive); in assay [8], 1.31% (inactive).

As for `O=C(O)c1cc2nc(-c3ccc(F)cc3)cc(C(F)(F)F)n2n1`, the viability in assay [1] was 94%; in assay [3], 94% (inactive); in assay [4] it was 82% (inactive); in assay [5], 93.2% (inactive); in assay [6] (setting [9]), 89.2%; in assay [6] (setting [10]), 93.2%. Moreover, the Her2 level in assay [2] is 118% (inactive). The differential viability (reversal) in assay [6] (H69AR cells + 2 uM doxorubicin) was 4% (inactive). Besides, the inhibition in assay [7] was -2.24% (inactive); in assay [8], -1% (inactive).

As to `CC(C)(C)c1ccccc1NC(=O)c1cccnc1`, the viability was 91.5% in assay [1]; 91.5% (inactive) in assay [3]; 88.7% (inactive) in assay [4]; 96.6% (inactive) in assay [5]; 88.8% in assay [6] (setting [9]); 96.6% in assay [6] (setting [10]). In addition, the Her2 level in assay [2] is 93.5% (inactive). Besides, the differential viability (reversal) in assay [6] (H69AR cells + 2 uM doxorubicin) was 7.78% (inactive). Further, the inhibition in assay [7] was -4.67% (inactive); in assay [8], 0.32% (inactive).

`COC(=O)C1=C(C)NC(C)=C(C(=O)OC)C1c1cc2cc(C)ccc2[nH]c1=O`: the viability in assay [1] is 103%; in assay [3], 103% (inactive); in assay [4], 84.6% (inactive); in assay [5] it was 79.4% (inactive); in assay [6] (setting [9]) it was 72.6%; in assay [6] (setting [10]), 79.4%. The Her2 level in assay [2] is 66% (inactive). For the same compound, the differential viability (reversal) in assay [6] (H69AR cells + 2 uM doxorubicin) is 6.74% (inactive). The inhibition is -3.29% (inactive) in assay [7] and 3.45% (inactive) in assay [8].

In the case of `CCCOc1cccc(-c2nnc(N)s2)c1`, the viability in assay [1] was 102%; in assay [3] it was 102% (inactive); in assay [4], 87.4% (inactive); in assay [5], 100% (inactive); in assay [6] (setting [9]), 78.5%; in assay [6] (setting [10]), 100%. The Her2 level in assay [2] was 121% (inactive). In addition, the differential viability (reversal) in assay [6] (H69AR cells + 2 uM doxorubicin) was 21.6% (inactive). In addition, the inhibition in assay [7] is -4.8% (inactive); in assay [8] it was -5.56% (inactive).

Regarding `O=C(CN(CCc1ccccc1)C(=O)CN1C(=O)COc2ccccc21)NCc1ccco1`, the viability in assay [1] was 88.5%; in assay [3], 88.5% (inactive); in assay [4], 102% (inactive); in assay [5] it was 78.6% (inactive); in assay [6] (setting [9]) it was 78%; in assay [6] (setting [10]), 78.6%. Also, the Her2 level in assay [2] is 87.5% (inactive). Further, the differential viability (reversal) in assay [6] (H69AR cells + 2 uM doxorubicin) was 0.605% (inactive). Moreover, the inhibition in assay [7] is -0.65% (inactive); in assay [8], -1.15% (inactive).

As for `C=CCNC(=O)c1cccc(Br)c1`, the viability was 92% in assay [1]; 92% (inactive) in assay [3]; 89.4% (inactive) in assay [4]; 92% (inactive) in assay [5]; 101% in assay [6] (setting [9]); 92% in assay [6] (setting [10]). Besides, the Her2 level in assay [2] is 94% (inactive). The differential viability (reversal) in assay [6] (H69AR cells + 2 uM doxorubicin) was -9.44% (inactive). Also, the inhibition is 9.59% (inactive) in assay [7] and 5.08% (inactive) in assay [8].

For `CC1(C)Cc2nc3oc4c(N(CCO)Cc5ccccc5)ncnc4c3cc2CO1`, the viability is 95.5% in assay [1]; 95.5% (inactive) in assay [3]; 92.5% (inactive) in assay [4]; 86.2% (inactive) in assay [5]; 82.1% in assay [6] (setting [9]); 86.2% in assay [6] (setting [10]). Besides, the Her2 level in assay [2] is 86.5% (inactive). Besides, in assay [6] (H69AR cells + 2 uM doxorubicin), the differential viability (reversal) was 4.17% (inactive). For the same compound, the inhibition in assay [7] was -1.76% (inactive); in assay [8], -4.33% (inactive).

Turning to `COC(=O)CCSCc1cn2cc(Cl)ccc2n1`, the viability in assay [1] was 120%; in assay [3] it was 120% (inactive); in assay [4] it was 87.3% (inactive); in assay [5] it was 99.5% (inactive); in assay [6] (setting [9]), 98.2%; in assay [6] (setting [10]) it was 99.5%. Also, the Her2 level in assay [2] was 106% (inactive). The differential viability (reversal) in assay [6] (H69AR cells + 2 uM doxorubicin) was 1.26% (inactive). The inhibition in assay [7] is -8% (inactive); in assay [8], -9.84% (inactive).

Turning to `Cc1ccc2c(c1)NC(=O)C(CC(=O)NCCN(CC(C)C)CC(C)C)O2` (stereo not given), the viability is 88% in assay [1]; 88% (inactive) in assay [3]; 87.3% (inactive) in assay [4]; 91.6% (inactive) in assay [5]; 85.8% in assay [6] (setting [9]); 91.6% in assay [6] (setting [10]). In assay [2], the Her2 level was 93% (inactive). The differential viability (reversal) in assay [6] (H69AR cells + 2 uM doxorubicin) was 5.71% (inactive). The inhibition was 2.13% (inactive) in assay [7] and -3.28% (inactive) in assay [8].
